Active and inactive are the calls of the source. No cut-off for these calls is given here.
Columns and labels:
[1] = biological target: T1, NAD-dependent protein deacetylase sirtuin-2 (Homo sapiens) (UniProt Q8IXJ6); experiment: Inhibition of human N-terminal His6-SUMO-tagged SIRT2 catalytic domain (43 to 356 residues) deacetylase activity expressed in Escherichia coli using alpha-tubulin-acetylLys40 peptide as substrate at 100 uM after 45 mins in presence of NAD+ by pNCA/GDH-based microplate spectrophotometric analysis
T1 sequence (whole entry): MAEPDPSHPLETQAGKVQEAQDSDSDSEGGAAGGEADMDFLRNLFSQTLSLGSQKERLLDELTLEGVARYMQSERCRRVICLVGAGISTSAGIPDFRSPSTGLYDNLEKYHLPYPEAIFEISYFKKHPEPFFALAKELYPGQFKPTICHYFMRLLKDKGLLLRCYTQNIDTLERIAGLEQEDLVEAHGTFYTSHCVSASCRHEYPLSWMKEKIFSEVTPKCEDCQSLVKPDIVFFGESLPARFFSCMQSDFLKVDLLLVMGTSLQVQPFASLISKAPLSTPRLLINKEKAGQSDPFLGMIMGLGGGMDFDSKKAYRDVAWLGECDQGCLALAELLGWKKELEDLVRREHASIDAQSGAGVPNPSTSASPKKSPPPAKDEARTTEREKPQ
Outline: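 Continuous coupled assay: Sirt2 product nicotinamide is converted by pNCA/GDH, and NADPH oxidation is read at 340 nm. Compounds were tested at 10 and 100 μM. Background was taken without peptide or NAD+.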

U-937 [2] = experiment: Effect on cell cycle arrest in human U937 cells at 25 uM after 48 hrs by propidium iodide staining-based FACS analysis; format: functional
U-937 [3] = experiment: Cell cycle arrest in human U937 cells assessed as accumulation at G2/M phase at 25 uM after 48 hrs by propidium iodide staining-based FACS analysis; format: functional
[4] = biological target: T2, NAD-dependent protein deacetylase sirtuin-3, mitochondrial (Homo sapiens) (UniProt Q9NTG7); experiment: Inhibition of human SIRT3 (114 to 380 residues) activity expressed in Escherichia coli using AceCS2 peptide as substrate up to 100 uM after 45 mins in presence of NAD+ by pNCA/GDH-based microplate spectrophotometric analysis
T2 sequence (whole entry): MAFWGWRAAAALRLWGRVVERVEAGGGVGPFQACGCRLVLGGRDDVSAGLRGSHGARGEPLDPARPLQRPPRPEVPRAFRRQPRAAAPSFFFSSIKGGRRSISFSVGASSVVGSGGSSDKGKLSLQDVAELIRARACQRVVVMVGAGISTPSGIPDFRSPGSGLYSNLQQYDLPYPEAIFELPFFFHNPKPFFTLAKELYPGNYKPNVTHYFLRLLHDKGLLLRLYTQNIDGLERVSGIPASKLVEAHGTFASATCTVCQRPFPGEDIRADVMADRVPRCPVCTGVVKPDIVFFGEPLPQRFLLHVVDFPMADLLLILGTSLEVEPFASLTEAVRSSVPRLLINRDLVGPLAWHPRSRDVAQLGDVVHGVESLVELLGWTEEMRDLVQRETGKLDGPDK
Outline: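 Same pNCA/GDH-coupled 340 nm NADPH read-out as the Sirt2 assay, using 20 mM Na-phosphate pH 7.8 with 3% DMSO at 20 °C for 45 min. Sirt3 (114-380) was used at 5 µM with AceCS2 peptide TRSGacKVMR as substrate. Inhibitors were tested up to 100 µM.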

[5] = biological target: T3, NAD-dependent protein deacetylase sirtuin-1 (Homo sapiens) (UniProt Q96EB6); experiment: Inhibition of human full length SIRT1 activity expressed in Escherichia coli using p53 peptide as substrate up to 100 uM after 45 mins in presence of NAD+ by pNCA/GDH-based microplate spectrophotometric analysis
T3 sequence (whole entry): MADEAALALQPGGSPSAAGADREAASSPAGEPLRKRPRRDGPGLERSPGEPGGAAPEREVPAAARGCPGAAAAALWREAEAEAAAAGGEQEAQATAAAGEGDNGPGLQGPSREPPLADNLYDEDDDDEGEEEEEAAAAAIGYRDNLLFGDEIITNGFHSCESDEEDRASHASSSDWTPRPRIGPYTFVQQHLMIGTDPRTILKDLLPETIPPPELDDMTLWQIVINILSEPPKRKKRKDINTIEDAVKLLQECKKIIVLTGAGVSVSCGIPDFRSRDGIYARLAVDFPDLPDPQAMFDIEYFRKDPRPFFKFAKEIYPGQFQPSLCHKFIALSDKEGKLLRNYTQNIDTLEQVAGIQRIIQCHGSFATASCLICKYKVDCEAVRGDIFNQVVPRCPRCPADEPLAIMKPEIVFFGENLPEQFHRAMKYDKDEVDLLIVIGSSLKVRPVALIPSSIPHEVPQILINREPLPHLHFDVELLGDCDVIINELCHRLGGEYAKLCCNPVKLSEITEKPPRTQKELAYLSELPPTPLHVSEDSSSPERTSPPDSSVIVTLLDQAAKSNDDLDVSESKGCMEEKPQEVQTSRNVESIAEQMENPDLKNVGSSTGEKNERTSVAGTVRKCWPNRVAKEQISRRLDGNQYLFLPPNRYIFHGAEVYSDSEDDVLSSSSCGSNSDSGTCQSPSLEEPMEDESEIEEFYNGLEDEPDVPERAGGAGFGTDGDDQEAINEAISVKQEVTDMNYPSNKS
Outline: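 Full-length Sirt1 at 2 µM with p53 peptide RHKacKLMFK as substrate. Activity was measured in the same coupled pNCA/GDH mix as for Sirt2 (α-ketoglutarate, NADPH, Na-phosphate pH 7.8, 3% DMSO), following NADPH oxidation at 340 nm at 20 °C for 45 min. Compounds were tested up to 100 µM.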

[6] = biological target: NAD-dependent protein deacylase sirtuin-5, mitochondrial (Homo sapiens) (UniProt Q9NXA8); experiment: Inhibition of human SIRT5 (34 to 302 residues) deacetylase activity expressed in Escherichia coli using Prx1 peptide as substrate up to 100 uM after 45 mins in presence of NAD+ by pNCA/GDH-based microplate spectrophotometric analysis
Chain of NAD-dependent protein deacylase sirtuin-5, mitochondrial (Homo sapiens) (Q9NXA8 37-310 limits assumed): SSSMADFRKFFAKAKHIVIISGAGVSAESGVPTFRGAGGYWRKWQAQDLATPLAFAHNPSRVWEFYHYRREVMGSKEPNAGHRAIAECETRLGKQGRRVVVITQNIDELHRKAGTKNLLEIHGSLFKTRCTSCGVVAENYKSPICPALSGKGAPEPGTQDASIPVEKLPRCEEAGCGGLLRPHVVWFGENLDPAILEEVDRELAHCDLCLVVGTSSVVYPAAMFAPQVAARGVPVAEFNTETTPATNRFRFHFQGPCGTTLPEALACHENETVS

[7] = biological target: T4, NAD-dependent protein deacetylase sirtuin-2 (Homo sapiens, UniProt Q8IXJ6)
T4 sequence (Q8IXJ6 whole entry): T1 sequence (whole entry)

[8] = biological target: NAD-dependent protein deacylase sirtuin-5, mitochondrial (Homo sapiens) (UniProt Q9NXA8); experiment: Inhibition of human SIRT5 (34 to 302 residues) desuccinylase activity expressed in Escherichia coli using peptide as substrate up to 100 uM after 45 mins in presence of NAD+ by pNCA/GDH-based microplate spectrophotometric analysis
U-937 [9] = experiment: Induction of apoptosis in human U937 cells assessed as pre-G1 accumulation at 5 to 50 uM after 48 hrs by propidium iodide staining-based FACS analysis; format: functional, cell-based
Outline: (§1)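 Leukemia cells (U937, NB4, HL-60, K562) were grown in RPMI-1640 with 10% FBS, 2 mM L-glutamine and antibiotics, then treated for 48 h at 5, 10, 25 and 50 μM. 2.5×10^5 cells were stained 30 min in the dark in hypotonic PI buffer (0.1% Triton X-100, 0.1% citrate, 50 µg/mL PI, RNase A). Apoptosis was scored as pre-G1 content by flow cytometry. Duplicates, mean ± SD.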

NB-4 = experiment: Induction of apoptosis in human NB4 cells assessed as pre-G1 accumulation at 5 to 50 uM after 48 hrs by propidium iodide staining-based FACS analysis; format: functional, cell-based; outline: as §1
K562 = experiment: Induction of apoptosis in human K562 cells assessed as pre-G1 accumulation at 5 to 50 uM after 48 hrs by propidium iodide staining-based FACS analysis; format: functional, cell-based; outline: as §1
HL-60 = experiment: Induction of apoptosis in human HL60 cells assessed as pre-G1 accumulation at 5 to 50 uM after 48 hrs by propidium iodide staining-based FACS analysis; format: functional, cell-based; outline: as §1
MDA-MB-231 = experiment: Induction of apoptosis in human MDA-MB-231 cells assessed as pre-G1 accumulation at 5 to 50 uM after 48 hrs by propidium iodide staining-based FACS analysis; format: functional, cell-based
Outline: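 MDA-MB-231 breast cancer cells were grown in DMEM with 10% FBS, 2 mM L-glutamine and antibiotics, then exposed for 48 h at 5, 10, 25 or 50 μM. 2.5×10^5 cells were stained in hypotonic buffer with 50 µg/mL PI, 0.1% Triton X-100, 0.1% citrate and RNase A for 30 min in the dark. Pre-G1 fraction was measured by flow cytometry. Biological duplicates, mean ± SD.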

Compound: OCC1CCN(Cc2nc(-c3ccc(Cl)cc3)no2)CC1
- inhibition [1]: Active
- Activity (U-937 [2]): inactive

Compound: Clc1ccc(-c2noc(CCCN3CCCCC3)n2)cc1
- inhibition [1]: inactive
- Activity (U-937 [2]): inactive

Compound: OCCN1CCN(CCCc2nc(-c3ccccc3)no2)CC1
- inhibition [1]: inactive
- Activity (U-937 [2]): inactive

Compound: c1cncc(-c2noc(CN3CCCCC3)n2)c1
- Activity (U-937 [2]): inactive

Compound: FC(F)(F)c1nc(-c2ccc(Br)cc2)no1
- Activity (U-937 [2]): inactive

Compound: CN(C)Cc1nc(-c2ccc(Cl)cc2)no1
- Activity (U-937 [2]): inactive

Compound: Clc1ccc(-c2noc(CN3CCOCC3)n2)cc1
- inhibition [1]: Active
- Activity (U-937 [2]): inactive

Compound: CN1CCN(Cc2nc(-c3ccc(Cl)cc3)no2)CC1
- inhibition [1]: Active
- Activity (U-937 [2]): inactive

Compound: Clc1ccc(-c2noc(CN3CCCCCC3)n2)cc1
- inhibition [1]: Active
- Activity (U-937 [2]): inactive

Compound: O=[N+]([O-])c1ccc(-c2noc(CN3CCCC3)n2)cc1
- inhibition [1]: inactive
- Activity (U-937 [2]): inactive

Compound: BrCCCc1nc(-c2ccccc2Br)no1
- Activity (U-937 [3]): Active

Compound: Clc1ccccc1-c1noc(CCCBr)n1
- Activity (U-937 [3]): Active

Compound: Clc1ccc(-c2noc(CBr)n2)cc1
- Activity (U-937 [3]): Active

Compound: c1ccc(-c2noc(CN3CCCCC3)n2)cc1
- Activity (U-937 [2]): inactive

Compound: ClCCCc1nc(-c2ccc(Br)cc2)no1
- inhibition [4]: inactive
- inhibition [5]: inactive
- inhibition [6]: inactive
- Activity (U-937 [2]): inactive
- IC50 [7]: 3.6 µM
- inhibition [8]: inactive

Compound: Clc1cccc(-c2noc(CCCBr)n2)c1
- Activity (U-937 [2]): inactive

Compound: Clc1ccccc1-c1noc(CN2CCCCC2)n1
- Activity (U-937 [2]): inactive

Compound: BrCCCc1nc(-c2ccccc2)no1
- Activity (U-937 [2]): inactive

Compound: O=[N+]([O-])c1ccc(-c2noc(CCCBr)n2)cc1
- inhibition [1]: Active
- Activity (U-937 [2]): inactive
- IC50 [7]: 6.6 µM

Compound: OCCCc1nc(-c2ccc(Cl)cc2)no1
- IC50 [7]: 41.2 µM

Compound: Clc1ccc(-c2noc(CN3CCCCC3)n2)cc1
- inhibition [1]: Active
- Activity (U-937 [2]): inactive

Compound: BrCCCc1nc(-c2cccc(Br)c2)no1
- Activity (U-937 [2]): inactive

Compound: Cc1nc(-c2ccc(Cl)cc2)no1
- Activity (U-937 [2]): inactive

Compound: Clc1ccc(-c2noc(CN3CCSCC3)n2)cc1
- inhibition [1]: Active
- Activity (U-937 [2]): inactive

Compound: Cc1ccc(-c2noc(CCCBr)n2)cc1
- inhibition [1]: Active
- Activity (U-937 [2]): inactive

Compound: CCN(CC)Cc1nc(-c2ccc([N+](=O)[O-])cc2)no1
- inhibition [1]: inactive
- Activity (U-937 [2]): inactive

Compound: COC(=O)c1nc(-c2ccc(Br)cc2)no1
- Activity (U-937 [2]): inactive

Compound: Clc1ccc(-c2noc(CN3CCCC3)n2)cc1
- inhibition [1]: Active
- Activity (U-937 [2]): inactive

Compound: Clc1ccc(-c2noc(CCCBr)n2)cc1
- inhibition [4]: inactive
- inhibition [1]: Active
- inhibition [5]: inactive
- inhibition [6]: inactive
- Activity (U-937 [2]): inactive
- Activity (U-937 [9]): inactive
- Activity (NB-4): inactive
- Activity (K562): inactive
- Activity (HL-60): inactive
- Activity (MDA-MB-231): inactive
- IC50 [7]: 2.5 µM
- inhibition [8]: inactive

Compound: Clc1ccc(-c2noc(CNC3CCCCC3)n2)cc1
- inhibition [1]: Active
- Activity (U-937 [2]): inactive

Compound: NC(=O)c1nc(-c2ccc(Br)cc2)no1
- Activity (U-937 [2]): inactive

Compound: BrCCCCc1nc(-c2ccc(Br)cc2)no1
- Activity (U-937 [2]): inactive
- IC50 [7]: 2.6 µM

Compound: FC(F)(F)c1ccc(-c2noc(CCCBr)n2)cc1
- Activity (U-937 [2]): inactive
- IC50 [7]: 3.9 µM

Compound: CN(C)Cc1nc(-c2ccc([N+](=O)[O-])cc2)no1
- inhibition [1]: inactive
- Activity (U-937 [2]): inactive

Compound: CC(=O)OCCCc1nc(-c2ccc(Cl)cc2)no1
- IC50 [7]: 21.2 µM

Compound: Clc1cccc(-c2noc(CN3CCCCC3)n2)c1
- Activity (U-937 [2]): inactive

Compound: Clc1ccc(-c2noc(CN3CCN(c4ccccc4)CC3)n2)cc1
- inhibition [1]: Active
- Activity (U-937 [2]): inactive

— ChEMBL document CHEMBL4007450, “Development of 1,2,4-Oxadiazoles as Potent and Selective Inhibitors of the Human Deacetylase Sirtuin 2: Structure-Activity Relationship, X-ray Crystal Structure, and Anticancer Activity” (J Med Chem, 2017)
